# Measurements as given in ChEMBL document CHEMBL1155937, “Substituted 3-((Z)-2-(4-nitrophenyl)-2-(1H-tetrazol-5-yl) vinyl)-4H-chromen-4-ones as novel anti-MRSA agents: synthesis, SAR, and in-vitro assessment” (Bioorg Med Chem Lett, 2008).
# Tests used:
# Escherichia coli = assay: Antibacterial activity against Escherichia coli ATCC 25922 after 24 hrs by twofold serial dilution method; format: functional; details: ATCC 25922, 24 h
# Procedure, shortened: (§1)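 CLSI agar-dilution MIC on Mueller Hinton agar with serial twofold drug dilutions. About 10⁴ CFU applied per spot by multipoint inoculator. Incubated at 35 °C and growth scored at 24 h. DMSO served as solvent control. S. aureus ATCC 29213 was the QC strain. Twofold differences were confirmed by a third repetition, and the more frequent result was reported.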
# Staphylococcus aureus [1] = assay: Antibacterial activity against methicillin-sensitive Staphylococcus aureus ATCC 13709 Smith after 24 hrs by twofold serial dilution method; format: functional; procedure, shortened: as §1
# Staphylococcus aureus [2] = assay: Antibacterial activity against methicillin-resistant Staphylococcus aureus 032 after 24 hrs by twofold serial dilution method; format: functional
# Procedure, shortened: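 Agar dilution MIC per CLSI on Mueller Hinton agar with serial twofold drug dilutions. About 10⁴ CFU applied per spot with a multipoint inoculator, incubated at 35 °C, and growth scored at 24 h. DMSO served as solvent control. Twofold discrepancies were confirmed by a third repetition, and the more frequent value was reported.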
# Enterococcus faecalis = assay: Antibacterial activity against Enterococcus faecalis ATCC 29212 after 24 hrs by twofold serial dilution method; format: functional; details: ATCC 29212, 24 h; procedure, shortened: as §1
# Streptococcus pneumoniae = assay: Antibacterial activity against Streptococcus pneumoniae ATCC 49619 after 24 hrs by twofold serial dilution method; format: functional; details: ATCC 49619, 24 h
# Procedure, shortened: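 About 10⁴ CFU applied per spot. Incubated at 35 °C in 5% CO₂ and growth scored at 24 h. DMSO served as solvent control. Twofold differences were confirmed by a third repetition.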
# [3] = pKa of the compound; format: physicochemical
pKa [3],SMILES,MIC (Escherichia coli) [µg/mL],MIC (Staphylococcus aureus [1]) [µg/mL],MIC (Staphylococcus aureus [2]) [µg/mL],MIC (Enterococcus faecalis) [µg/mL],MIC (Streptococcus pneumoniae) [µg/mL]
–,Cc1ccc2occ(/C=C(/c3ccc([N+](=O)[O-])cc3)c3nnn[nH]3)c(=O)c2c1,> 32,8,> 32,> 32,> 32
–,CC[C@H]1OC(=O)[C@H](C)[C@@H](O[C@H]2C[C@@](C)(OC)[C@@H](O)[C@H](C)O2)[C@H](C)[C@@H](O[C@@H]2O[C@H](C)C[C@H](N(C)C)[C@H]2O)[C@](C)(O)C[C@@H](C)C(=O)[C@H](C)[C@@H](O)[C@]1(C)O [ERYTHROMYCIN],> 32,0.5,> 32,2,0.12
–,CC1(C)S[C@@H]2[C@H](NC(=O)[C@H](N)c3ccccc3)C(=O)N2[C@H]1C(=O)O [AMPICILLIN],> 32,0.25,> 32,0.5,0.06
–,Cc1cc(C)c2occ(/C=C(/c3ccc([N+](=O)[O-])cc3)c3nnn[nH]3)c(=O)c2c1,> 32,8,2,16,16
5.85,O=c1c(-c2nnn[nH]2)coc2ccccc12,–,–,–,–,–
–,O=C(O)c1cn(C2CC2)c2cc(N3CCNCC3)c(F)cc2c1=O [CIPROFLOXACIN],> 32,0.12,> 32,0.5,2
–,O=c1c(/C=C(/c2ccc([N+](=O)[O-])cc2)c2nnn[nH]2)coc2c(Cl)cc(Cl)cc12,> 32,16,2,8,1
–,O=c1c(/C=C(/c2ccc([N+](=O)[O-])cc2)c2nnn[nH]2)coc2ccc(F)cc12,> 32,8,0.5,4,0.5
–,O=c1c(/C=C(/c2ccc([N+](=O)[O-])cc2)c2nnn[nH]2)coc2ccc(Br)cc12,> 32,> 32,> 32,> 32,> 32
–,O=c1c(/C=C(/c2ccc([N+](=O)[O-])cc2)c2nnn[nH]2)coc2ccc(Cl)cc12,> 32,> 32,> 32,> 32,> 32
–,Cc1cc2occ(/C=C(/c3ccc([N+](=O)[O-])cc3)c3nnn[nH]3)c(=O)c2cc1Cl,> 32,16,4,16,16
